Tested on: ambulant boys with DMD
Test: Phase Ib safety assessments
Assay type: in vivo, human
How it was run: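 Open-label study in boys aged 6–14 with genetically confirmed DMD, walking ≥75 m and on stable corticosteroids ≥6 months. Dosing was oral, 50–300 mg TID for 4 weeks, in 4 ascending cohorts. Assessments at screening, weeks 1, 2 and 4, and 1–2 weeks post-treatment: physical exam, AEs, supine/standing blood pressure and heart rate, respiratory rate. Also 12-lead ECG with QT, read locally and centrally, plus blood/urine haematology and biochemistry.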

[1] = Cohort 2 N = 5, 300 to 450 mg daily oral, 4 weeks
[2] = Cohort 3 N = 5, 450 to 600 mg daily oral, 4 weeks
[3] = Cohort 4 N = 5, 600 to 900 mg daily oral, 4 weeks

[H]/N=C(\N)NC(=O)c1cc(S(C)(=O)=O)c(S(C)(=O)=O)cc1C [Rimeporide]
Diarrhoea: patients (events) [1]: 0 | Dizziness: patients (events) [1]: 0 | Ear and labyrinth disorders: patients (events) [1]: 0 | Fall: patients (events) [1]: 0 | Flushing: patients (events) [1]: 0 | Gastrointestinal disorders: patients (events) [1]: 1 (1 event) | General disorders and administration site conditions: patients (events) [1]: 0 | Headache: patients (events) [1]: 0 | Infections and infestations: patients (events) [1]: 1 (1 event) | Injury, poisoning and procedural complications: patients (events) [1]: 0 | Mouth ulceration: patients (events) [1]: 1 (1 event) | Nasopharyngitis: patients (events) [1]: 1 (1 event) | Nervous system disorders: patients (events) [1]: 0 | Oropharyngeal pain: patients (events) [1]: 0 | Presyncope: patients (events) [1]: 0 | Pyrexia: patients (events) [1]: 0 | Respiratory, thoracic and mediastinal disorders: patients (events) [1]: 1 (1 event) | Tympanic membrane perforation: patients (events) [1]: 0 | Vascular disorders: patients (events) [1]: 0 | Vomiting: patients (events) [1]: 0 | Abdominal pain upper: patients (events) [2]: 1 (2 events) | Any treatment-emergent adverse event: patients (events) [2]: 5 (15 events) | Chills: patients (events) [2]: 0 | Cough: patients (events) [2]: 1 (1 event) | Diarrhoea: patients (events) [2]: 3 (4 events) | Dizziness: patients (events) [2]: 1 (1 event) | Ear and labyrinth disorders: patients (events) [2]: 0 | Fall: patients (events) [2]: 0 | Flushing: patients (events) [2]: 1 (1 event) | Gastrointestinal disorders: patients (events) [2]: 4 (8 events) | General disorders and administration site conditions: patients (events) [2]: 0 | Headache: patients (events) [2]: 2 (2 events) | Infections and infestations: patients (events) [2]: 2 (2 events) | Injury, poisoning and procedural complications: patients (events) [2]: 0 | Mouth ulceration: patients (events) [2]: 0 | Nasopharyngitis: patients (events) [2]: 2 (2 events) | Nervous system disorders: patients (events) [2]: 3 (3 events) | Oropharyngeal pain: patients (events) [2]: 0 | Presyncope: patients (events) [2]: 0 | Pyrexia: patients (events) [2]: 0 | Respiratory, thoracic and mediastinal disorders: patients (events) [2]: 1 (1 event) | Tympanic membrane perforation: patients (events) [2]: 0 | Vascular disorders: patients (events) [2]: 1 (1 event) | Vomiting: patients (events) [2]: 2 (2 events) | Abdominal pain upper: patients (events) [3]: 1 (1 event) | Any treatment-emergent adverse event: patients (events) [3]: 4 (13 events) | Chills: patients (events) [3]: 0 | Cough: patients (events) [3]: 1 (1 event) | Diarrhoea: patients (events) [3]: 0 | Dizziness: patients (events) [3]: 0 | Ear and labyrinth disorders: patients (events) [3]: 1 (1 event) | Flushing: patients (events) [3]: 1 (2 events) | Gastrointestinal disorders: patients (events) [3]: 1 (1 event) | General disorders and administration site conditions: patients (events) [3]: 1 (1 event) | Headache: patients (events) [3]: 2 (3 events) | Infections and infestations: patients (events) [3]: 1 (1 event) | Mouth ulceration: patients (events) [3]: 0 | Nasopharyngitis: patients (events) [3]: 1 (1 event) | Nervous system disorders: patients (events) [3]: 3 (4 events) | Oropharyngeal pain: patients (events) [3]: 1 (1 event) | Presyncope: patients (events) [3]: 1 (1 event) | Pyrexia: patients (events) [3]: 1 (1 event) | Respiratory, thoracic and mediastinal disorders: patients (events) [3]: 2 (2 events) | Tympanic membrane perforation: patients (events) [3]: 1 (1 event) | Vascular disorders: patients (events) [3]: 1 (2 events) | Vomiting: patients (events) [3]: 0 | gastrin levels (after a four-week treatment): No modifications of gastrin levels | TEAEs of mild intensity (all cohorts): Thirty-five | TEAEs reported as severe (all cohorts): 2 | SAE related to study medication (all doses, 4 weeks, 20 DMD boys): No SAE related to study medication was reported | blood pressure and heart rate (standing and supine, 4-week treatment): devoid of any blood pressure or heart rate lowering effects | treatment emergent adverse events (TEAEs), total events (twelve patients of 20): 37
